Calls of active or inactive are those of the source. The rule behind the calls is not given here.
Experiments:
518A2 = experiment: Antiproliferative activity against human 518A2 cells after 72 hrs by MTT assay; format: functional, cell-based; details: for IC50: 518A2, 72 h
How it was run: (§1)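 MTT read-out after 72 h of continuous exposure. Viability is expressed as percentage of viable cells relative to untreated controls. IC50 comes from dose-response curves. Values are means±SD of four independent experiments (two for some entries). DMSO was below 1%, with vehicle controls at equal DMSO. Precipitation was excluded spectrometrically and microscopically.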

HT-29 = experiment: Antiproliferative activity against human HT-29 cells after 72 hrs by MTT assay; format: functional, cell-based; details: HT-29, 72 h; how it was run: as §1
A2780 = experiment: Antiproliferative activity against human A2780 cells after 72 hrs by SRB assay; format: functional, cell-based; details: A2780, 72 h
How it was run: (§2)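 Ovarian A2780 and cisplatin-resistant A2780cis cells were exposed for 72 h and stained with SRB. IC50 comes from dose-response curves, as means±SD of three independent experiments. Final DMSO was below 1%, with matched vehicle controls.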

[1] = Antiproliferative activity against human A2780cis cells after 72 hrs by SRB assay; format: functional, cell-based; how it was run: as §2
DLD-1 = experiment: Antiproliferative activity against human DLD1 cells after 72 hrs by MTT assay; format: functional, cell-based; details: DLD-1, 72 h; how it was run: as §1
EA.hy 926 = experiment: Antiproliferative activity against human EAhy926 cells after 72 hrs by MTT assay; format: functional, cell-based; details: EA.hy 926, 72 h; how it was run: as §1
PANC-1 = experiment: Antiproliferative activity against human PANC1 cells after 72 hrs by MTT assay; format: functional, cell-based; details: PANC-1, 72 h; how it was run: as §1
HCT-116 = experiment: Antiproliferative activity against human HCT116 cells after 72 hrs by MTT assay; format: functional, cell-based; details: HCT-116, 72 h; how it was run: as §1
[2] = Antiproliferative activity against human KB-V1/Vbl cells after 72 hrs by MTT assay; format: functional, cell-based; how it was run: as §1
[3] = Antiproliferative activity against human MCF7/Topo cells after 72 hrs by MTT assay; format: functional, cell-based; how it was run: as §1
[4] = Solubility in tween80/ethanol (1:1) solution; format: physicochemical
Chorioallantoic membrane [5] = experiment: Antiangiogenic activity in Leghorn chicken embryo chorioallantoic membrane assessed as induction of hemorrhages at 2.5 nmol after 24 hrs by light microscopic analysis; format: functional, tissue-based; details: Gallus gallus
How it was run: (§3)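 Fertilized chicken eggs, CAM assay. Compound was applied topically into a small silicon foil ring placed on the CAM. The membrane and its extraembryonal blood vessels were monitored over 24 h, with observations at 6 h and 24 h post application.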

Chorioallantoic membrane [6] = experiment: Antiangiogenic activity in Leghorn chicken embryo chorioallantoic membrane assessed as disruption of bigger blood vessels at 2.5 nmol after 6 hrs by light microscopic analysis; format: functional, tissue-based; details: Gallus gallus; how it was run: as §3
Chorioallantoic membrane [7] = experiment: Antiangiogenic activity in Leghorn chicken embryo chorioallantoic membrane assessed as induction of corrosion at 2.5 nmol after 24 hrs by light microscopic analysis; format: functional, tissue-based; details: Gallus gallus; how it was run: as §3
Chorioallantoic membrane [8] = experiment: Antiangiogenic activity in Leghorn chicken embryo chorioallantoic membrane assessed as effect on blood vessel length at 2.5 nmol after 6 hrs by light microscopic analysis; format: functional, tissue-based; details: Gallus gallus; how it was run: as §3
Chorioallantoic membrane [9] = experiment: Antiangiogenic activity in Leghorn chicken embryo chorioallantoic membrane assessed as reduction in blood vessel area at 2.5 nmol after 6 hrs by light microscopic analysis relative to control; format: functional, tissue-based; details: Gallus gallus
How it was run: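 The CAM assay was run with topical application into a silicon foil ring atop the CAM of fertilized chicken eggs. Area covered by blood vessels was quantified by fractal analysis relative to control.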

IC50 (HT-29) [nM]	IC50 (A2780) [nM]	IC50 (DLD-1) [nM]	IC50 (PANC-1) [nM]	IC50 (HCT-116) [nM]	solubility [4]	SMILES	Activity (518A2)	IC50 (518A2) [nM]	IC50 [1] [nM]	IC50 (EA.hy 926) [nM]	IC50 [2] [nM]	IC50 [3] [nM]	Activity (Chorioallantoic membrane [5])	Activity (Chorioallantoic membrane [6])	Activity (Chorioallantoic membrane [7])	Activity (Chorioallantoic membrane [8])	Activity (Chorioallantoic membrane [9])
45.2	16.4	15	13.1	29.5	Insoluble	COc1c(I)cc(C2C(C#N)=C(N)Oc3c2ccc2ccccc32)cc1I (centres undefined)	Dose-dependent effect	37.1	18.2	17.9	16.5	22.8					
						COc1ccc(/C=C\c2cc(OC)c(OC)c(OC)c2)cc1O							Active	Active	Active	Active	Active
103	16.7	59	27.9	69.2	Insoluble	COc1c(Cl)cc(C2C(C#N)=C(N)Oc3c2ccc2ccccc32)cc1Cl (centres undefined)	Dose-dependent effect	44.6	19.2	32.6	30.2	29.9					
